The record followed here is ChEMBL document CHEMBL1821605, “4-Quinazolinyloxy-diaryl ureas as novel BRAFV600E inhibitors” (Bioorg Med Chem Lett, 2011).

The source made the active and inactive calls. No cut-off for these calls is given here.

T1 sequence (P15056 2-766 V600E limits assumed): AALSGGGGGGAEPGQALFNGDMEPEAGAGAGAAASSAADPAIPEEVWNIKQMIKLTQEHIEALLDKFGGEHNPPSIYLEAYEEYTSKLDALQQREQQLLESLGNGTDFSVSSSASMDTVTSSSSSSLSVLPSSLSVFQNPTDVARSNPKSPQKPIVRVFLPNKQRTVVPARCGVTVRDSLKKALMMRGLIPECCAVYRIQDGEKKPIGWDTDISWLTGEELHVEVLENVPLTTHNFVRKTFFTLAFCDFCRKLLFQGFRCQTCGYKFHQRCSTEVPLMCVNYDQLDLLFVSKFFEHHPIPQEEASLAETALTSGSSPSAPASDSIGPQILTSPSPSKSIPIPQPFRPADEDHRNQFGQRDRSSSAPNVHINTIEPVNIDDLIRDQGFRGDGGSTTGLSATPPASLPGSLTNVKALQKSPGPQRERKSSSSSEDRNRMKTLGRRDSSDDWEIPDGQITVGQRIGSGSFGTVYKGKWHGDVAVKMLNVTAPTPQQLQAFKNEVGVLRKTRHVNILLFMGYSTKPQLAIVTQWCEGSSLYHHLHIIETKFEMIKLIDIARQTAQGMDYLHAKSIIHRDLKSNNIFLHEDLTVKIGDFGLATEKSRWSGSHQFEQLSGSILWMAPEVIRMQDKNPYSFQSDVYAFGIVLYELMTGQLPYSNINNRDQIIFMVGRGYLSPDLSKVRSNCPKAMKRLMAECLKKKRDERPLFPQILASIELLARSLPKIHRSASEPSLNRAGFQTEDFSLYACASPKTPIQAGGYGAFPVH

The first data set concerns COLO 205. Briefly: Antitumor activity against human COLO205 cells xenografted in nude mouse assessed as tumor stasis at > 100 mg/kg, […]. The class given is functional, organism-based. Further details: dose 100 mg/kg.
Details: not given
With `COc1cc2ncnc(Sc3cccc(NC(=O)Nc4cc(C(C)(C)C)on4)c3)c2cc1OC` [listing 1 of 2 here], the result was inactive.

In a further data set the test system is COLO 205. Kind of data set: Antitumor activity against human COLO205 cells xenografted in nude mouse assessed as tumor stasis at 100 mg/kg, po bid upto 8 days. The class given is functional, organism-based. The arrangement: dose 100 mg/kg.
Details: not given
In outline: (§1)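 Mice bearing Colo-205 tumors were dosed orally bid at 30, 55 or 100 mg/kg and compared with a vehicle control group. Tumor growth was followed over the dosing period, […]. Outcomes recorded were stasis, regrowth, incidence of regressions and % growth inhibition. Significance was tested against vehicle.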
Background: Xenograft models place foreign cells or tissue in a host animal.
`COc1cc2ncnc(Sc3cccc(NC(=O)Nc4cc(C(C)(C)C)on4)c3)c2cc1OC` [listing 1 of 2 here]: the outcome was Active.

The next data set concerns the target T1, Serine/threonine-protein kinase B-raf (Homo sapiens, UniProt P15056, V600E). Briefly: Binding affinity to BRAF V600E mutant.
Details: not given
As to `COc1cc2ncnc(Oc3ccc(Cl)c(NC(=O)Nc4cc(C(C)(C)C)on4)c3)c2cc1OC`, the dissociation constant Kd (in general, the equilibrium constant for the complex coming apart) came out at 99 nM.

`COc1cc2ncnc(Oc3cccc(NC(=O)Nc4cc(C(C)(C)C)on4)c3C)c2cc1OC` came in with a Kd of 38 nM. This Kd is about 2.6-fold lower than that of the molecule before.

Molecule `COc1cc2ncnc(Oc3cccc(NC(=O)Nc4ccccc4)c3)c2cc1OC` had a Kd of 370 nM.

In turn, `COc1cc2ncnc(Oc3cccc(NC(=O)Nc4cc(C(C)(C)C)on4)c3)c2cc1OC` yielded a Kd of 73 nM.

For `COc1cc2ncnc(Oc3cccc(NC(=O)Nc4cccc(C(F)(F)F)c4)c3)c2cc1OC`, binding was put at a Kd of 46 nM.

Consider `COc1cc2ncnc(Oc3cccc(NC(=O)Nc4cccc(C(C)(C)C)c4)c3)c2cc1OC`, for which binding was characterised by a dissociation constant (Kd) of 36 nM.

The molecule `COc1cc2ncnc(Oc3cccc(NC(=O)Nc4cc(C(C)(C)C)on4)c3)c2cc1OCCN1CCOCC1` came in with a Kd of 38 nM.

In turn, `COc1cc2ncnc(Oc3cccc(NC(=O)Nc4ccc(Cl)cc4)c3)c2cc1OC` had a Kd of 30 nM.

Molecule `COc1cc2c(Oc3cccc(NC(=O)Nc4cc(C(C)(C)C)on4)c3)ncnc2cc1OCCCN1CCOCC1` yielded a Kd of 56 nM.

As for `COc1cc2ncnc(Oc3cccc(NC(=O)Nc4ccc(C(C)(C)C)cc4)c3)c2cc1OC`, the Kd was 96 nM.

The molecule `CCOc1cc2ncnc(Oc3cccc(NC(=O)Nc4cc(C(C)(C)C)on4)c3)c2cc1OC` displayed a Kd of 82 nM.

Consider `COc1cc2ncnc(Nc3cccc(NC(=O)Nc4cc(C(C)(C)C)on4)c3)c2cc1OC`, for which the Kd is 40 nM.

`COc1cc2ncnc(Oc3cccc(NC(=O)Nc4cc(C(C)(C)C)on4)c3)c2cc1OCCN1CCCCC1` gave a Kd of 96 nM.

As to `COc1cc2ncnc(Oc3cc(NC(=O)Nc4cc(C(C)(C)C)on4)c(F)cc3F)c2cc1OC`, the Kd came to 46 nM.

In the case of `COc1cccc(NC(=O)Nc2cccc(Oc3ncnc4cc(OC)c(OC)cc34)c2)c1`, the Kd came out at 90 nM.

With `COc1cc2ncnc(Sc3cccc(NC(=O)Nc4cc(C(C)(C)C)on4)c3)c2cc1OC` [listing 2 of 2 here], the Kd was 61 nM.

Take `COc1cc2ncnc(Oc3cccc(NC(=O)Nc4ccc(Cl)c(C(F)(F)F)c4)c3)c2cc1OC`: the Kd was found to be 98 nM.

`COc1cc2ncnc(Nc3ccc(NC(=O)Nc4cc(C(C)(C)C)on4)cc3)c2cc1OC` came in with a Kd of 478 nM.

The test system of a further data set is Mus musculus. Briefly: Inhibition of BRAF V600E mutant-dependent MEK phosphorylation in Colo205 cells xenografted in nude mouse at 100 mg/kg, po bid for 5 days measured at 10 hrs post-dose. The data set is classed as functional. As to conditions: COLO 205. In a few lines:
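Colo-205 xenograft mice were dosed orally at 100 mg/kg bid. On day 5 of dosing, tumor tissue was collected 10 h post-dose and phosphorylated MEK levels were measured against vehicle.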
In turn, `COc1cc2ncnc(Sc3cccc(NC(=O)Nc4cc(C(C)(C)C)on4)c3)c2cc1OC` [listing 2 of 2 here] came in with an inhibition in vivo at 100 mg/kg of 75%.

System in another data set: not listed separately
Briefly: AUC in mouse plasma at 30 mg/kg, po. The class given is ADME, organism-based. Further details: dose 30 mg/kg, route oral.
Details: not given
In outline:
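Compound given orally to mice at the stated dose. Plasma exposure reported as AUC in μM × h.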
In the case of `COc1cc2ncnc(Sc3cccc(NC(=O)Nc4cc(C(C)(C)C)on4)c3)c2cc1OC` [listing 2 of 2 here], the AUC (in general, the area under the concentration-time curve, a measure of exposure) is 22 µM·h.

A further data set relates to Mus musculus. Kind of data set: Toxicity in nude mouse xenografted with human COLO205 cells assessed as body weight loss at 10 to 100 mg/kg, po bid upto 15 days. Further details: dose 10-100 mg/kg, route oral. The data set is classed as organism-based, COLO 205. The note with it: in vivo, 360 h. In a few lines: (§2)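 Body weight was monitored in Colo-205 xenograft-bearing mice during oral bid dosing, with maximum % loss recorded. Monitoring continued after dosing stopped to assess reversibility.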
Regarding `COc1cc2ncnc(Sc3cccc(NC(=O)Nc4cc(C(C)(C)C)on4)c3)c2cc1OC` [listing 2 of 2 here], the Activity result is “Non-toxic”.

A further data set deals with COLO 205. Briefly: Antitumor activity against human COLO205 cells xenografted in nude mouse assessed as tumor stasis at 55 mg/kg, po bid upto 8 days. The class given is functional, organism-based. The arrangement: dose 55 mg/kg.
Details: not given
In a few lines:
as §1
Regarding `COc1cc2ncnc(Sc3cccc(NC(=O)Nc4cc(C(C)(C)C)on4)c3)c2cc1OC` [listing 1 of 2 here], the result was Active.

A further data set relates to Mus musculus. Briefly: Toxicity in nude mouse xenografted with human COLO205 cells assessed as body weight loss at 30 to 100 mg/kg, po bid upto 15 days. As to conditions: in vivo, 360 h. Further details: dose 30-100 mg/kg, route oral. The class given is organism-based, COLO 205. In outline: as §2
Regarding `COc1cc2ncnc(Sc3cccc(NC(=O)Nc4cc(C(C)(C)C)on4)c3)c2cc1OC` [listing 2 of 2 here], the Activity result is “Non-toxic”.

A further data set concerns COLO 205. Kind of data set: Antitumor activity against human COLO205 cells xenografted in nude mouse assessed as tumor growth inhibition at 55 mg/kg, po bid upto 8 days. The data set is classed as functional. As to conditions: COLO 205, 192 h, read-out: TGI. In a few lines:
as §1
For the molecule `COc1cc2ncnc(Sc3cccc(NC(=O)Nc4cc(C(C)(C)C)on4)c3)c2cc1OC` [listing 2 of 2 here], the inhibition in vivo at 55 mg/kg was 45%.

A further data set relates to Mus musculus. Briefly: Inhibition of BRAF V600E mutant-dependent MEK phosphorylation in Colo205 cells xenografted in nude mouse assessed as compound concentration in plasma required for maximum % inhibition. The class given is functional.
Details: not given
In the case of `COc1cc2ncnc(Sc3cccc(NC(=O)Nc4cc(C(C)(C)C)on4)c3)c2cc1OC` [listing 2 of 2 here], the Activity amounted to 0.2 µM.

The subject of the next data set is COLO 205. Kind of data set: Antitumor activity against human COLO205 cells xenografted in nude mouse assessed as tumor growth inhibition at 100 mg/kg, po bid upto 8 days. The class given is functional. As to conditions: COLO 205, 192 h, read-out: TGI. In a few lines: as §1
`COc1cc2ncnc(Sc3cccc(NC(=O)Nc4cc(C(C)(C)C)on4)c3)c2cc1OC` [listing 2 of 2 here]: the inhibition in vivo at 100 mg/kg is 45%.

Another data set deals with Mus musculus. Briefly: Inhibition of BRAF V600E mutant-dependent MEK phosphorylation in Colo205 cells xenografted in nude mouse assessed as compound concentration in tumor required for maximum % inhibition. The class given is functional.
Details: not given
For `COc1cc2ncnc(Sc3cccc(NC(=O)Nc4cc(C(C)(C)C)on4)c3)c2cc1OC` [listing 2 of 2 here], the Activity was 0.2 µM.

The test system of a further data set is Mus musculus. Kind of data set: Inhibition of BRAF V600E mutant-dependent MEK phosphorylation in Colo205 cells xenografted in nude mouse at 100 mg/kg, po bid for 5 days measured at 24 hrs post-dose. The data set is classed as functional. As to conditions: COLO 205.
`COc1cc2ncnc(Sc3cccc(NC(=O)Nc4cc(C(C)(C)C)on4)c3)c2cc1OC` [listing 2 of 2 here] returned an inhibition in vivo at 100 mg/kg of 55%.

System in the next data set: not listed separately
Kind of data set: Oral bioavailability in rat. The data set is classed as ADME, organism-based. The note with it: in vivo. In a few lines: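 Oral bioavailability (%F) was measured in rats, generally dosing the hydrochloride salt; some compounds were given as free base.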
On to `COc1cc2ncnc(Oc3cccc(NC(=O)Nc4cc(C(C)(C)C)on4)c3)c2cc1OCCN1CCOCC1`, for which the bioavailability (commonly the share of a dose that reaches the circulation, judged against a reference dose that is usually intravenous) turned out to be 11%.

In the case of `COc1cc2c(Oc3cccc(NC(=O)Nc4cc(C(C)(C)C)on4)c3)ncnc2cc1OCCCN1CCOCC1`, the bioavailability turned out to be 18%.

As to `COc1cc2ncnc(Oc3cccc(NC(=O)Nc4ccc(C(C)(C)C)cc4)c3)c2cc1OC`, the bioavailability came out at 15%.

Turning to `COc1cc2ncnc(Oc3cc(NC(=O)Nc4cc(C(C)(C)C)on4)c(F)cc3F)c2cc1OC`, the bioavailability was 14%.

In another data set the target is T1, Serine/threonine-protein kinase B-raf. Briefly: Inhibition of BRAF V600E mutant-dependent MEK phosphorylation in A375 cells. The data set is classed as cell-based, A-375.
Details: not given
`COc1cc2ncnc(Oc3ccc(Cl)c(NC(=O)Nc4cc(C(C)(C)C)on4)c3)c2cc1OC`: the half-maximal inhibitory concentration (IC50) (commonly the point on the concentration scale where inhibition reaches its midpoint) turned out to be 229 nM.

`COc1cc2ncnc(Oc3cccc(NC(=O)Nc4cc(C(C)(C)C)on4)c3C)c2cc1OC` had an IC50 of 179 nM. This IC50 and that of the molecule before are within 1.5-fold of each other.

`COc1cc2ncnc(Oc3cccc(NC(=O)Nc4cc(C(C)(C)C)on4)c3)c2cc1OC`: inhibition was half-maximal at 121 nM (IC50).

For the molecule `COc1cc2ncnc(Oc3cccc(NC(=O)Nc4cccc(C(F)(F)F)c4)c3)c2cc1OC`, the IC50 stood at 1660 nM.

`COc1cc2ncnc(Oc3cccc(NC(=O)Nc4cccc(C(C)(C)C)c4)c3)c2cc1OC` gave an IC50 of 333 nM.

Molecule `COc1cc2ncnc(Oc3cccc(NC(=O)Nc4cc(C(C)(C)C)on4)c3)c2cc1OCCN1CCOCC1` showed an IC50 of 52 nM.

Take `COc1cc2ncnc(Oc3cccc(NC(=O)Nc4ccc(Cl)cc4)c3)c2cc1OC`: inhibition was half-maximal at 1850 nM (IC50).

For `COc1cc2c(Oc3cccc(NC(=O)Nc4cc(C(C)(C)C)on4)c3)ncnc2cc1OCCCN1CCOCC1`, the IC50 was found to be 96 nM.

`COc1cc2ncnc(Oc3cccc(NC(=O)Nc4ccc(C(C)(C)C)cc4)c3)c2cc1OC`: the IC50 worked out at 290 nM.

With `CCOc1cc2ncnc(Oc3cccc(NC(=O)Nc4cc(C(C)(C)C)on4)c3)c2cc1OC`, inhibition was half-maximal at 173 nM (IC50).

In the case of `COc1cc2ncnc(Nc3cccc(NC(=O)Nc4cc(C(C)(C)C)on4)c3)c2cc1OC`, the IC50 was determined as 82 nM. Against the preceding molecule, the IC50 is about 2.1-fold lower.

As for `COc1cc2ncnc(Oc3cccc(NC(=O)Nc4cc(C(C)(C)C)on4)c3)c2cc1OCCN1CCCCC1`, it took 293 nM to reach half-maximal inhibition (IC50).

In turn, `COc1cc2ncnc(Oc3cc(NC(=O)Nc4cc(C(C)(C)C)on4)c(F)cc3F)c2cc1OC` yielded a 50% inhibitory concentration (IC50) of 113 nM.

Molecule `COc1cccc(NC(=O)Nc2cccc(Oc3ncnc4cc(OC)c(OC)cc34)c2)c1` showed an IC50 of 10000 nM.

In turn, `COc1cc2ncnc(Sc3cccc(NC(=O)Nc4cc(C(C)(C)C)on4)c3)c2cc1OC` [listing 2 of 2 here] came in with an IC50 of 118 nM.

Consider `COc1cc2ncnc(Oc3cccc(NC(=O)Nc4ccc(Cl)c(C(F)(F)F)c4)c3)c2cc1OC`, for which the IC50 amounted to 696 nM.
